Assay outcomes: PubChem BioAssay, Broad Institute
An excerpt weighted towards active compounds, which were near 1.9% of everything screened.
XiGFP reactiv – activators of X-chromosome reactivation in mouse fibroblasts; XiGFP mouse fibroblasts, % GFP-positive cells imaging, 3 d; cells co-treated with 5-aza-dC sensitizer; scaled so ellipticine positive control = 100%; activation, % at 7.58 µM; 0.055% of 360,000 active; AID 743238;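 active = mean normalized replicate activation at least 10% and every replicate at or above 10%; inconclusive = only one of the two criteria met; inactive = mean below 10% and not all replicates reach 10%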;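 also: 0% = median of on-plate neutral control wells and 100% = ellipticine 6 µM median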
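Material: XiGFP fibroblasts, SV40-immortalized. Buffer or medium: DMEM plus 5-aza-dC sensitizer. Compound: single concentration per compound, delivered by pin transfer. Times: 3 days compound exposure. Controls: ellipticine 6 µM.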
F508del corr – correctors of CFTR F508del function in bronchial epithelial cells. AID 720511. CFBE cells, YFP halide quenching; stimulated with forskolin plus potentiator P3; % fluorescence drop versus neutral controls. activity (quench increase), % at 7.58 µM. 0.36% of 350,000 active;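 active = mean added fluorescence quench of at least 8% versus neutral control, with both replicates also reaching 8%; inconclusive = only one of the mean or replicate conditions met; inactive = mean below 8% and not both replicates reaching 8%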;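 also: cells transiently co-express mutant CFTR-F508del with the halide-sensitive YFP; corrector assay measuring rescue of mutant channel to the surface after 24 h compound exposure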
FN deposit inh – fibronectin deposition inhibition. AH1F fibroblasts, Alexa488-fibronectin deposition fluorescence, overnight. 0.086% of 350,000 active. inhibition, % at 12.6 µM. AID 743247;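 active = mean inhibition across replicates of 30% or more, regardless of how many single replicates reach that level; inconclusive = mean under 30% yet at least half of replicates reach 30%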;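 also: positive control wells lacked labelled fibronectin entirely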
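Material – AH1F fibroblast monolayer, labelled fibronectin deposition · Reagent – labelled fibronectin 24 nM · Timing – 1 h adhesion, overnight exposure · Measured by – fluorescence at 485 nm excitation, 525 nm emission · Read-out – inhibition of fibronectin deposition signal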
PGC1a acetyl inh – modulators of PGC1a acetylation; U2OS PGC1a acetylation, AlphaScreen anti-acetyl-lysine; with virally co-expressed GCN5 acetyltransferase; inhibition, % at 15.6 µM; 0.17% of 350,000 active; AID 651687;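 active = every replicate shows inhibition of at least 40%; inconclusive = mean inhibition at least 40% but some replicate below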;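 also: 0% = neutral control wells and 100% = positive control wells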
DENV2 CPE rescue – DENV2-induced cell death inhibition; CPE inhibition, % at 9.99 µM; 1.7% of 350,000 active; DENV2-infected cells, cytopathic effect rescue, plate reader; in the data active = CPE inhibition above about 20%, passing the limit was not always enough; inconclusive = no clear call, values can overlap the other calls; tested in BHK-21 cells;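 also: 0% = median of neutral control wells and 100% = median of positive control wells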
Cneo AK release – causes C. neoformans cell lysis; adenylate kinase release luminescence, 4 h; normalised: neutral wells 0, clomiphene wells 100; lysis activity, % at 15 µM; 0.2% of 360,000 active; AID 651654;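 active = mean lysis activity across replicates of at least 80%, whatever share of replicates individually reach that level; inactive = mean lysis activity below 80%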
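Test system: log-phase Cryptococcus neoformans yeast cells. Input: 5 × 10^6 yeast cells/mL. Medium: fresh YPD growth medium. Doses: single dose. Incubation: static 4 h at 37 °C with compound, 1 h detection. Measured by: luminescent adenylate kinase detection reagent. Read-out: signal increase indicating cell lysis. Benchmarks: Clomiphene.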
Numbers without * were called inactive; ? = inconclusive; . = no result shown; ! = not active in a repeat.

SMILES	XiGFP reactiv	F508del corr	FN deposit inh	PGC1a acetyl inh	DENV2 CPE rescue	Cneo AK release
CNC(=O)C[C@H]1CC[C@@H]2[C@@H](COc3ccc(NC(=O)c4ccccc4Cl)cc3C(=O)N2C)O1	0.5	0.6	.	-4.6	30.7*	11.6
C[C@@H]1CN([C@@H](C)CO)C(=O)c2cc(C#CCN(C)C)cnc2O[C@H]1CN(C)C	-0.6	-0.4	-1.2	-0.5	2.6	-3.1
CCC(=O)N1[C@@H](CO)[C@@H](c2ccccc2)C12CN(Cc1cc(F)ccc1F)C2	0.3	1.1	.	-3.6	-10.5	.
Cc1ccccc1CN1CCNC(=O)C1CC(=O)O (configuration not stated)	-0.1	-1.5	-1.5	2.3	32.9*	-0.9
COC(=O)c1ccc(NC(=O)C2CC3CCC2C3)cc1 (configuration not stated)	0.4	-1.1	-9.2	-12.7	47.5*	-5.1
COc1cccc(S(=O)(=O)N2CCCCN3[C@H](CO)[C@H](c4ccc(-c5cccnc5)cc4)[C@H]3C2)c1	0.2	-0.2	.	1.6	-8.5	5.0
C[C@H]1CN([C@@H](C)CO)S(=O)(=O)c2ccc(C#Cc3cccc(F)c3)cc2O[C@H]1CN(C)C(=O)NC1CCCCC1	0.0	11.6*	6.3	14.8	7.0	1.9
CN1C(=O)c2cc(NC(=O)Nc3ccccc3)ccc2OC[C@@H]2O[C@H](CC(=O)NC3CCC3)CC[C@H]21	0.1	-0.6	-0.5	-3.8	1.0	-5.8
CCC(=O)NC[C@@H]1[C@@H](c2ccc(C3=CCCC3)cc2)[C@@H](CO)N1C(=O)CC	0.2	-3.2	0.9	.	-3.0	.
O=C(C[C@@H]1CC[C@@H](NC(=O)c2ccc(F)cc2)[C@H](CO)O1)NCCc1ccncc1	-0.3	-1.6	.	2.1	-4.4	3.9
Cc1noc(C)c1S(=O)(=O)Nc1ccc2c(c1)C(=O)N([C@H](C)CO)C[C@@H](C)[C@H](CN(C)C(=O)Nc1ccccc1)OCCCC[C@@H](C)O2	0.4	1.8	-7.9	3.6	2.4	-5.8
CNC[C@@H]1Oc2c(NC(=O)NC(C)C)cccc2C(=O)N(C)C[C@@H]1C	0.2	.	3.4	.	.	.
NS(=O)(=O)c1ccc(NC(=O)c2cccc3ccccc23)cc1	0.0	4.2	2.0	23.4	2.4	3.1
O=C(Nc1ccc(F)cc1)N1[C@@H]2CNC[C@H]1C2c1ccc(/C=C/c2ccccc2)cc1 (some centres not stated)	0.1	4.3	-5.6	3.3	-9.7	.
CC(C)c1ccccc1NC(=S)NN(Cc1ccccc1)c1ccccc1	.	.	5.7	.	.	230.6*
CCCc1nc(SC2CCCC2)c2c(=O)n(C)c(=O)n(C)c2n1	0.0	8.1*	5.5	.	9.6	2.5
Cc1ccc(S(=O)(=O)Nc2ccc3c(c2)CC(=O)N([C@@H](C)CO)C[C@H](C)[C@@H](CN(C)C(=O)Nc2cccc4ccccc24)O3)cc1	0.0	-1.4	.	-8.8	32.8*	2.4
OC(c1ccccc1)(c1ccccc1)C1CCN(CCCOc2cccc(F)c2)CC1	-0.1	-0.8	7.6	.	56.4*	.
C[C@@H]1CCCCO[C@@H](CN(C)CC2CCCCC2)[C@@H](C)CN([C@@H](C)CO)C(=O)c2cc(NC(=O)CCC(F)(F)F)ccc2O1	0.2	0.3	.	-6.7	29.9*	-11.0
C[C@H]1CN([C@@H](C)CO)C(=O)c2cccc(NS(=O)(=O)c3ccccc3)c2O[C@H]1CN(C)C(=O)Nc1ccc(F)cc1	0.0	2.1	.	-5.4	0.6	-0.1
CO[C@@H]1CN(C)C(=O)c2ccc(NC(=O)NC(C)C)cc2OC[C@H](C)N(CC2CC2)C[C@H]1C	0.0	-1.9	.	7.3	-0.9	0.0
COc1cc(NC(=O)NCc2ccco2)ccc1-c1ccc(NC(=O)NCc2ccco2)cc1OC	-0.1	-5.4	-0.4	47.8*	10.8	-0.1
O=C(O)c1cccc(-c2csc(C(O)c3ccc(F)c(F)c3)n2)c1 (configuration not stated)	-0.1	-1.4	.	-33.6	40.9*	0.5
COCCNC(=O)C[C@@H]1CC[C@@H]2[C@@H](COc3ccc(NC(=O)C4CCOCC4)cc3C(=O)N2C)O1	0.2	-1.2	6.9	7.4	21.1*	47.2
O=C(C[C@H]1CC[C@H](NC(=O)Cc2cccnc2)[C@H](CO)O1)Nc1ccccc1	0.2	2.5	.	1.3	3.7	.
SMILES	XiGFP reactiv	F508del corr	FN deposit inh	PGC1a acetyl inh	DENV2 CPE rescue	Cneo AK release
O=C(C1=C[C@@H](C2CC2)C[C@@H](OCc2ccc(CO)cc2)O1)N1CCOCC1	0.0	1.7	11.4	-1.9	33.4*!	-1.6
C[C@H](CO)N1C[C@H](C)[C@H](CN(C)Cc2ccc(C(=O)O)cc2)Oc2ccc(NS(=O)(=O)c3cn(C)cn3)cc2C1=O	0.4	0.5	.	2.2	40.9*	-2.7
C[C@@H]1CCCCO[C@H](CN(C)C(=O)c2ccccc2)[C@@H](C)CN([C@H](C)CO)C(=O)c2cc(NC(=O)Nc3ccc(F)cc3)ccc2O1	0.2	-0.9	.	-3.7	31.5*	-0.7
CN(C(=O)CS(=O)(=O)c1cn(CC(=O)N2CCCCC2)c2ccccc12)c1ccccc1	0.1	1.5	-1.8	.	63.6*	1.3
COc1ccc2c3c([nH]c2c1)[C@H](CO)N(C(=O)Nc1cccc(F)c1)CC31CN(CC2CC2)C1	0.1	-1.6	12.2	-4.2	24.8*	.
COc1ccc(NC(=O)Nc2ccc3c(c2)[C@@H]2C[C@@H](CC(=O)NCC4CC4)O[C@@H](CO)[C@@H]2O3)cc1	0.3	3.6	-32.9	-13.3	15.9	-4.5
C[C@@H]1CCCCO[C@@H](CN(C)C(=O)c2ccncc2)[C@@H](C)CN([C@H](C)CO)C(=O)c2cc(NC(=O)Cc3ccccc3)ccc2O1	0.6	1.3	6.0	6.5	23.9*!	0.3
Cc1onc(-c2ccccc2)c1C(=O)NN=Cc1cc(Cl)cc(Cl)c1O	0.6	-0.2	1.2	.	-6.4	.
CC(C)NC(=O)N(C)C[C@@H]1Oc2ccc(NC(=O)Cc3cn(C)c4ccccc34)cc2C(=O)N([C@H](C)CO)C[C@H]1C	0.2	2.0	.	3.5	51.8*	59.8
O=C(C1CCOCC1)N1[C@@H](CO)[C@@H]2c3ccccc3NC[C@@H]21	0.0	-0.3	.	10.6	-13.7	-0.7
Cc1noc(C)c1NC(=O)Nc1ccc2c(c1)C(=O)N([C@@H](C)CO)C[C@@H](C)[C@H](CN(C)C(=O)Nc1c(C)noc1C)OCCCC[C@@H](C)O2	0.2	1.2	1.2	-3.0	30.5*	-2.0
C[C@@H]1CN([C@@H](C)CO)C(=O)c2cc(C#CC3CCCC3)cnc2O[C@@H]1CN(C)C(=O)C1CC1	1.2	2.9	-4.5	.	-2.7	.
N#C[C@@H]1[C@H](c2ccc(C#Cc3ccccc3F)cc2)[C@@H](CO)N1C(=O)C1CC1	0.5	1.8	-5.5	-9.9	81.7*	-3.8
